HIF act: HIF pathway transcriptional activation. activation, % at 7.5 µM (by protocol). AID 1910. U2OS HRE-luciferase reporter, luminescence; normalized: DMSO 0%, desferrioxamine 100%. 300,000 tested, 0.32% active;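 active = mean activation of at least 10% of the iron chelator positive control signal, with at least half of replicates also reaching 10%; inconclusive = mean and replicate majority disagree about reaching 10%; inactive = mean and most replicates under 10%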
HSF-1 act: increases HSF-1 driven luciferase reporter signal | NIH3T3-HGL HSF-1 luciferase reporter, MG132, 8 h; 100% = twice DMSO control signal | activation, % at 9 µM | 300,000 tested, 1.7% active | AID 504408;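 active = mean replicate activation of at least 50% with a set share of replicates each reaching 50%; inconclusive = only one of those two conditions met; inactive = mean below 50% and too few replicates reaching it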;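 note: 0% = median of the neutral control wells and 100% = twice that signal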
HSF1 inhib: HSF1 inhibition | NIH3T3-HGL HSE-luciferase, MG132-induced, luminescence 8 h; hits give low values | activity change, negative = inhibition, % at 7.5 µM (by protocol) | 300,000 tested, 0.77% active;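 active = more than half of replicate wells show activity change below -50%, luminescence cut by over half; inconclusive = some wells, but at most half, below -50%; inactive = no replicate well below -50%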;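 note: luciferase reports HSF-1 transcriptional activity via heat shock element; 0% = median of DMSO wells and -100% = zero luminescence signal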
Calb FLC: affects C. albicans growth with fluconazole; C. albicans CaCi-2 (fluconazole-resistant clinical isolate) + fluconazole, Alamar Blue growth, 48 h; growth inhibition, % (concentration not given with the values); 300,000 tested, 0.57% active; AID 1979;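 active = growth inhibition above about 58% in most replicates, limit read from the data, passing the limit was not always enough; inconclusive = exactly half the replicates above a set limit; inactive = most replicates below a set limit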;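 note: all wells also contain fluconazole at 8 µg/ml as a sub-toxic cotreatment; 0% = median of DMSO wells and 100% = median of geldanamycin control wells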
T cruzi repl: blocks replication of Trypanosoma cruzi. T. cruzi beta-gal in NIH3T3, luminescence, 90 h. inhibition, % (concentration not given with the values). 300,000 tested, 1.4% active. AID 1885;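 active = mean inhibition across valid replicates above about 55%, limit read from the data; inconclusive = mean below that limit but half or more replicates reach it; inactive = mean below it, under half of replicates reach it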;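 note: signal also drops with host cell toxicity which is not excluded here; 0% = plate median of DMSO wells and 100% = zero luminescence signal; higher percent means less beta-gal luminescence so fewer parasites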
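System – NIH/3T3 host cells with β-galactosidase reporter T. cruzi · Doses – single 50 nL compound addition per well in DMSO · Reagent – 5000 T. cruzi trypomastigotes/well · Medium – Low-serum DMEM with 2% FBS · Timing – ≥90 h infection period, 3 h prior cell attachment · Evaluation – parasite load inhibition, % · Technique – GalScreen luminescence, 60 min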
An asterisk follows results filed as active; ? = inconclusive; . = no result shown. Rows were chosen to be rich in hits. Some 4.4% of all compounds tested hit in one or more screens of this group.

SMILES	HIF act	HSF-1 act	HSF1 inhib	Calb FLC	T cruzi repl
Cc1nn2cc(-c3ccccc3)nc2s1	-1	35	8	-16	1
CCc1nnc(NC(=O)c2nc(S(=O)(=O)Cc3cccc(C)c3)ncc2Cl)s1	-5	-74	-65*	14	13
COc1ccccc1NC1=C(NC(C)=O)C(=O)c2ccccc2C1=O	-1	10	7	35	-3
CCN(CCCNC(=O)CCCOc1cc(=O)n(C)c2ccccc12)Cc1ccccc1	0	31	-1	0	55*
O=C(N/N=C/c1c[nH]c2ccccc12)c1[nH]c2ccc(Br)cc2c1-c1ccccc1	1	-38	-21	17	?
CC(C)c1csc(CN2CCCC(CCC(=O)NCc3ccccc3F)C2)n1 (stereo unspecified)	0	9	-3	7	51
COc1ccc(/C=C/CN2CCCC(CCC(=O)NCc3ccc(F)c(F)c3)C2)cc1 (stereo unspecified)	0	.	.	-7	68*
Cc1ccccc1-c1cnn(-c2cccc([N+](=O)[O-])c2)c1N	0	9	3	6	8
Cc1ccc(Cn2ncc3c(N4CCN(Cc5ccc(Cl)cc5)CC4)ncnc32)cc1	0	20	11	18	32
COc1ccc(-c2nc3ccc([N+](=O)[O-])cc3[nH]2)cc1	0	54*	7	-23	-34
O=[N+]([O-])c1ccc(Cl)cc1Sc1cccc2cccnc12	0	-20	-13	-4	10
COc1cc(C)c(CN2CCN(c3ncccn3)CC2)cc1C	-1	10	-1	-2	8
O=C1Nc2ccccc2C1(O)C/C(=N/O)c1ccccc1 (stereo unspecified)	1	23	0	11	6
CCn1nc(C)cc1C(=O)Sc1cccc(Br)c1	1	-14	-1	-16	13
COc1ccccc1C(=O)C1CCCN(Cc2ccc(Oc3ncccn3)cc2)C1 (stereo unspecified)	0	-5	-6	0	73*
COc1ccc(Cn2c(-c3ccc(Br)cc3)c[n+]3ccccc23)cc1	1	62*	34	28	70*
Cc1ccc(C(=O)NCC(=O)OCC(=O)N(CC(C)C)c2c(N)n(Cc3ccccc3)c(=O)[nH]c2=O)cc1	0	14	0	-5	-22
COc1ccc(/C=N\NC(=O)COc2ccc(C(C)(C)C)cc2)cc1Cn1nc(C)cc1C	0	2	-8	2	0
Cc1oc(C(=O)O)cc1COc1ccc2c3c(c(=O)oc2c1C)CCC3	0	-69	-60*	0	-11
CCOC(=O)N1CCN(C(=O)c2cc(OC)cc(OC)c2)CC1	0	-4	-10	8	-4
C/C(=N\Nc1ccc(C(F)(F)F)cn1)c1ccncc1	3	22	1	5	-1
Cc1ccnc(NC(=O)CNC(=O)c2ccc(C)s2)c1	1	-10	-8	1	-12
CC1CN(c2nc3ccccc3nc2C(C#N)C(=O)OC2CCCCC2)CC(C)O1 (stereo unspecified)	0	-3	-1	-4	63*
O=c1c2ccccc2sc2ccc(C#CC3(O)CCCCC3)cc12	-3	-94	-92*	18	11
CC(C)(C)C(=O)Nc1nc(-c2ccc3c(c2)OCO3)cs1	4	54*	18	-28	5
SMILES	HIF act	HSF-1 act	HSF1 inhib	Calb FLC	T cruzi repl
C=CC[n+]1c(-c2ccc(Cl)cc2Cl)csc1Nc1c(C)n(C)n(-c2ccccc2)c1=O	0	26	16	27	32
O=C(NCc1cccnc1)C(=O)NCC(c1ccco1)N1CCOCC1 (stereo unspecified)	0	6	-1	-5	-5
Fc1cccc2sc(Nc3nnc(-c4ccco4)o3)nc12	2	29	-1	85*	23
Cc1ccc(O)c(C(=O)c2cc(C#N)c3nc4ccccc4n3c2)c1	0	21	6	-1	11
CCCCCCCn1c(C)nnc1-c1cnn(C)c1N	2	-3	11	-4	-7
CCOC(=O)c1cnc(Nc2nc3ccccc3o2)nc1CSC(=S)N(CC)CC	2	-15	-17	4	61*
Cc1cccc(NS(=O)(=O)c2ccc(NC(=O)CN(c3cc([N+](=O)[O-])ccc3C)S(C)(=O)=O)cc2)c1	0	22	3	8	75*
COc1ccc(-c2cc(C(=O)Nc3cc(C)on3)no2)cc1	2	-7	-4	1	-4
Cc1ccc(F)cc1NC(=O)COC(=O)COc1ccc(C#N)cc1	0	-3	-4	-8	-2
O=C(OCn1ncc(Br)c(Br)c1=O)c1ccccc1Cl	2	-74	-74*	5	59*
CC(C)CCn1c2ccccc2c2cc(CC(N)=O)ccc21	-1	6	2	-4	12
Cc1cc(C(=O)CSc2nnc(-c3cccs3)o2)c(C)n1-c1ccccc1	-1	-76	-73*	-7	21
COc1ccc(CN2CCN(Cc3cc4ccccc4o3)CC2CCO)cc1C (stereo unspecified)	0	-6	-8	-4	55*
COc1ccc(OC)c(/C=C/C(=O)N2C(=O)c3cccc(N)c3C2=O)c1	0	86*	83	-7	-16
COc1ccc(NC(=O)c2ccc(Oc3ncccn3)cc2)cc1	2	11	5	3	-11
CCn1c(SCc2nc3ccccc3s2)nc2cc(S(=O)(=O)N3CCOCC3)ccc21	2	69*	41	12	26
O=[N+]([O-])c1cccc(/C=C/c2ccc3cccc(O)c3n2)c1	13*	-18	-6	-2	25
Cc1cccc(NC2(C(F)(F)F)N=C(c3ccccc3)NC2=O)n1 (stereo unspecified)	0	-64	-57*	3	-7
CCC(CC)c1nnc(NC(=O)c2cccnc2SC)s1	-1	26	8	-12	-7
CC[C@@]1(c2cccc(C)c2)C(=O)N(C(=O)OC)N1C(=O)OC	-1	4	-2	-10	-3
Cc1nc(CSc2ccc(Br)cc2)cs1	3	17	14	-3	-7
Cc1cc(C)n(CCC(=O)N/N=C/c2c(O)ccc3ccccc23)n1	17*	20	-1	40	25
O=C(O)c1ccccc1/C=N/NC(=S)NCc1ccccc1	0	-7	-5	2	-7
COc1ccc(-c2c[n+](CC(=O)OC3CC(C)CCC3C(C)C)c3n2CCC3)cc1 (stereo unspecified)	1	7	3	88*	49
COc1ccc(CC(=O)NCC(=O)NC(Cc2ccccc2)C(=O)O)cc1 (stereo unspecified)	1	-12	-11	9	-13
Cc1nc2ccccc2nc(C)c1=NOCc1ccccc1Cl	1	55*	22	-12	-28
Cc1ccc(-n2cc(CN3CCC(CO)(Cc4cccc(C(F)(F)F)c4)CC3)cn2)cc1	0	-14	3	7	61*
COc1ccc(C(=O)Oc2ccc(C(C)=O)cc2)c(OC)c1	1	60*	25	-13	-10

Source: PubChem (Broad Institute)
